Test results reported in ChEMBL document CHEMBL1165943, “Design and synthesis of new anticancer pyrimidines with multiple-kinase inhibitory effect” (Bioorg Med Chem, 2010).

What was measured:
Format in all cases: functional
[1] = tested on: HL-60(TB); assay: Cytotoxicity against human HL-60(TB) cells assessed as cell growth at 10 uM; conditions: Homo sapiens, HL-60; read-out: Activity
How it was run: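 Single-concentration 10 µM screen of HL-60(TB) within the 60-line panel, grown in RPMI 1640 with 5% FBS. The drug from DMSO stock is incubated 48 h at 37 °C, settled cells are TCA-fixed and SRB-stained, and absorbance is read at 515 nm. Percent growth is reported, and inhibition % is taken as 100 minus growth %.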

[2] = tested on: K562; assay: Cytotoxicity against human K562 cells assessed as cell growth at 10 uM; conditions: Homo sapiens, K562; read-out: Activity
How it was run: (§1)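 Single-dose screen at 10 μM across the 60-cell-line panel. Cells grown in RPMI 1640 with 5% FBS and 2 mM L-glutamine, seeded at 5,000–40,000 cells/well according to doubling time, and treated 24 h later. Exposure lasted 48 h at 37 °C, 5% CO₂. Adherent cells were fixed with cold TCA, suspension cells were fixed settled, and both were stained with SRB and read at 515 nm. Growth % was recorded, with inhibition % = 100 − growth %.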

[3] = tested on: MOLT-4; assay: Cytotoxicity against human MOLT4 cells assessed as cell growth at 10 uM; conditions: Homo sapiens, MOLT-4; read-out: Activity; how it was run: as §1
[4] = tested on: SR; assay: Cytotoxicity against human SR cells assessed as cell growth at 10 uM; conditions: Homo sapiens, SR; read-out: Activity; how it was run: as §1
[5] = tested on: HOP-62; assay: Cytotoxicity against human HOP62 cells assessed as cell growth at 10 uM; conditions: Homo sapiens, HOP-62; read-out: Activity
How it was run: (§2)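 Single-concentration screen at 10 μM across the 60-cell-line panel (nine tissue types); growth percentage recorded per cell line, with inhibition taken as 100 minus growth percentage.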

[6] = tested on: NCI-H226; assay: Cytotoxicity against human NCI-H226 cells assessed as cell growth at 10 uM; conditions: Homo sapiens, NCI-H226; read-out: Activity; how it was run: as §1
[7] = tested on: NCI-H23; assay: Cytotoxicity against human NCI-H23 cells assessed as cell growth at 10 uM; conditions: Homo sapiens, NCI-H23; read-out: Activity; how it was run: as §1
[8] = tested on: NCI-H522; assay: Cytotoxicity against human NCI-H522 cells assessed as cell growth at 10 uM; conditions: Homo sapiens, NCI-H522; read-out: Activity; how it was run: as §1
[9] = tested on: HCC 2998; assay: Cytotoxicity against human HCC2998 cells assessed as cell growth at 10 uM; conditions: Homo sapiens, HCC 2998; read-out: Activity; how it was run: as §2
[10] = tested on: HCT-116; assay: Cytotoxicity against human HCT116 cells assessed as cell growth at 10 uM; conditions: Homo sapiens, HCT-116; read-out: Activity; how it was run: as §2
[11] = tested on: HCT-15; assay: Cytotoxicity against human HCT15 cells assessed as cell growth at 10 uM; conditions: Homo sapiens, HCT-15; read-out: Activity; how it was run: as §2
[12] = tested on: HT-29; assay: Cytotoxicity against human HT-29 cells assessed as cell growth at 10 uM; conditions: Homo sapiens, HT-29; read-out: Activity; how it was run: as §2
[13] = tested on: KM12; assay: Cytotoxicity against human KM12 cells assessed as cell growth at 10 uM; conditions: Homo sapiens, KM12; read-out: Activity; how it was run: as §1
[14] = tested on: SF-268; assay: Cytotoxicity against human SF268 cells assessed as cell growth at 10 uM; conditions: Homo sapiens, SF-268; read-out: Activity; how it was run: as §1
[15] = tested on: SF-539; assay: Cytotoxicity against human SF539 cells assessed as cell growth at 10 uM; conditions: Homo sapiens, SF-539; read-out: Activity; how it was run: as §1
[16] = tested on: SNB-75; assay: Cytotoxicity against human SNB75 cells assessed as cell growth at 10 uM; conditions: Homo sapiens, SNB-75; read-out: Activity; how it was run: as §1
[17] = tested on: U-251; assay: Cytotoxicity against human U251 cells assessed as cell growth at 10 uM; conditions: Homo sapiens, U-251; read-out: Activity; how it was run: as §1
[18] = tested on: LOX IMVI; assay: Cytotoxicity against human LOXIMVI cells assessed as cell growth at 10 uM; conditions: Homo sapiens, LOX IMVI; read-out: Activity; how it was run: as §1
[19] = tested on: SK-MEL-2; assay: Cytotoxicity against human SK-MEL-2 cells assessed as cell growth at 10 uM; conditions: Homo sapiens, SK-MEL-2; read-out: Activity; how it was run: as §1
[20] = tested on: UACC-62; assay: Cytotoxicity against human UACC62 cells assessed as cell growth at 10 uM; conditions: Homo sapiens, UACC-62; read-out: Activity; how it was run: as §1
[21] = tested on: IGROV-1; assay: Cytotoxicity against human IGROV1 cells assessed as cell growth at 10 uM; conditions: Homo sapiens, IGROV-1; read-out: Activity; how it was run: as §1
[22] = tested on: OVCAR-3; assay: Cytotoxicity against human OVCAR-3 cells assessed as cell growth at 10 uM; conditions: Homo sapiens, OVCAR-3; read-out: Activity; how it was run: as §1
[23] = tested on: OVCAR-4; assay: Cytotoxicity against human OVCAR4 cells assessed as cell growth at 10 uM; conditions: Homo sapiens, OVCAR-4; read-out: Activity; how it was run: as §1
[24] = tested on: OVCAR-8; assay: Cytotoxicity against human OVCAR8 cells assessed as cell growth at 10 uM; conditions: Homo sapiens, OVCAR-8; read-out: Activity; how it was run: as §1
[25] = tested on: NCI/ADR-RES; assay: Cytotoxicity against human NCI/ADR-RES cells assessed as cell growth at 10 uM; conditions: Homo sapiens, NCI/ADR-RES; read-out: Activity; how it was run: as §1
[26] = tested on: 786-0; assay: Cytotoxicity against human 786-0 cells assessed as cell growth at 10 uM; conditions: Homo sapiens, 786-0; read-out: Activity; how it was run: as §2
[27] = tested on: A498; assay: Cytotoxicity against human A498 cells assessed as cell growth at 10 uM; conditions: Homo sapiens, A498; read-out: Activity; how it was run: as §2
[28] = tested on: ACHN; assay: Cytotoxicity against human ACHN cells assessed as cell growth at 10 uM; conditions: Homo sapiens, ACHN; read-out: Activity; how it was run: as §2
[29] = tested on: CAKI-1; assay: Cytotoxicity against human Caki1 cells assessed as cell growth at 10 uM; conditions: Homo sapiens, CAKI-1; read-out: Activity; how it was run: as §2
[30] = tested on: UO-31; assay: Cytotoxicity against human UO31 cells assessed as cell growth at 10 uM; conditions: Homo sapiens, UO-31; read-out: Activity; how it was run: as §1
[31] = tested on: DU-145; assay: Cytotoxicity against human DU145 cells assessed as cell growth at 10 uM; conditions: Homo sapiens, DU-145; read-out: Activity; how it was run: as §2
[32] = tested on: MCF7; assay: Cytotoxicity against human MCF7 cells assessed as cell growth at 10 uM; conditions: Homo sapiens, MCF7; read-out: Activity; how it was run: as §1
[33] = tested on: MDA-MB-231; assay: Cytotoxicity against human MDA-MB-231 cells assessed as cell growth at 10 uM; conditions: Homo sapiens, MDA-MB-231; read-out: Activity; how it was run: as §1
[34] = tested on: BT-549; assay: Cytotoxicity against human BT549 cells assessed as cell growth at 10 uM; conditions: Homo sapiens, BT-549; read-out: Activity; how it was run: as §2
[35] = tested on: T47D; assay: Cytotoxicity against human T47D cells assessed as cell growth at 10 uM; conditions: Homo sapiens, T47D; read-out: Activity; how it was run: as §1
[36] = tested on: MDA-MB-468; assay: Cytotoxicity against human MDA-MB-468 cells assessed as cell growth at 10 uM; conditions: Homo sapiens, MDA-MB-468; read-out: Activity; how it was run: as §1
[37] = Growth inhibition of human NCI60 cells at 10 uM after 48 hrs by sulforhodamine B assay relative to control; conditions: Homo sapiens, NCI60, 48 h; read-out: GI
How it was run: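 Single 10 µM dose across the 60-line panel for 48 h, with the same culture, TCA fixation and SRB 515 nm read-out. Inhibition % = 100 − growth %, given as the mean over the 60 cell lines.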

With FC(F)(F)c1cc(Nc2nccc(-c3cccnc3)n2)cc(C(F)(F)F)c1 the growth at 10 µM [1] was 101%, the growth at 10 µM [2] was 89.6% and the growth at 10 µM [3] was 95%. It also gave a growth at 10 µM [4] of 87.8%, a growth at 10 µM [5] of 104% and a growth at 10 µM [6] of 99.6%. It also gave a growth at 10 µM [7] of 97.9%, a growth at 10 µM [8] of 86.5% and a growth at 10 µM [9] of 118%. For the same compound, the growth at 10 µM [10] was 91.1%, the growth at 10 µM [11] was 92.7% and the growth at 10 µM [12] was 92.1%. For the same compound, the growth at 10 µM [13] was 103%, the growth at 10 µM [14] was 99.5% and the growth at 10 µM [15] was 97.1%. For the same compound, the growth at 10 µM [16] was 95.3%, the growth at 10 µM [17] was 98.7% and the growth at 10 µM [18] was 100%. The growth at 10 µM [19] was 98.2%, the growth at 10 µM [20] was 102% and the growth at 10 µM [21] was 101%. It also gave a growth at 10 µM [22] of 119%, a growth at 10 µM [23] of 121% and a growth at 10 µM [24] of 102%. The growth at 10 µM [25] was 94.7%, the growth at 10 µM [26] was 97.1% and the growth at 10 µM [27] was 103%. It also gave a growth at 10 µM [28] of 102%, a growth at 10 µM [29] of 91.5% and a growth at 10 µM [30] of 101%. It also gave a growth at 10 µM [31] of 106%, a growth at 10 µM [32] of 96% and a growth at 10 µM [33] of 91.3%. It also gave a growth at 10 µM [34] of 107%, a growth at 10 µM [35] of 83.9% and a growth at 10 µM [36] of 98.4%. The inhibition of growth at 10 µM [37] was -0.32%.
